Data reported in ChEMBL document CHEMBL1134641, “Progress toward the development of a safe and effective agent for treating reentrant cardiac arrhythmias: synthesis and evaluation of ibutilide analogues with enhanced metabolic stability and diminished proarrhythmic potential” (2001).
Where “and” joins values, the source holds several entries; their conditions need not be identical. Equal values may be shown once.

How the values were obtained:
[1] = system: Canis familiaris; assay: Atrial MAPD90 measured in canine 24-h Infarction model at an cumulative intravenous dose of 0.72 uM/kg; format: functional, Canis lupus familiaris, Cardiac atrium
Summary of the method: (§1)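 Male mongrel dogs (16-22 kg) with LAD permanently ligated in two stages; studied 24 h later. […] given IV in sequential doses to cumulative 0.24, 0.72, 2.4 µmol/kg. Saline controls (n=8) received vehicle, then a single IV 2.4 µmol/kg dose at the end. Measurements taken at baseline and 15 min after each dose. Means ± SEM, paired t-test, p ≤ 0.05.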

[2] = system: Canis familiaris; assay: Number of canine in which arrhythmias could not be induced at an cumulative intravenous dose of 2.4 uM/kg; format: functional, Canis lupus familiaris
Summary of the method: (§2)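 Male mongrel dogs (16-22 kg) with LAD ligated in two stages, studied 24 h later. Programmed electrical stimulation at baseline and 15 min after each iv dose in saline (cumulative 0.24, 0.72, 2.4 µmol/kg). Saline controls then received a single 2.4 µmol/kg iv dose. Responses scored as NI (≤15 beats), NSVT (>15 beats, ends within 30 s), SVT (>30 s, needing pacing or cardioversion) or VF. A positive response was repeated.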

[3] = system: Canis familiaris; assay: Ventricular effective refractory period ([…]) measured in canine just after inducing atrial flutter (AFL) termination by the compound at a dose of 0.6 umol/kg; format: functional, Canis lupus familiaris, Heart
Summary of the method: (§3)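 Conscious dogs, loosely restrained in a sling, with exteriorized electrode leads, studied 2 weeks after instrumentation. AFL was induced and counted as sustained if it lasted 5 min. Compound in saline given intravenously every 5 min to cumulative 0.024-12.0 µmol/kg. VERP was measured at AFL termination and 3 min after each dose. Results are means ± SEM versus baseline, p ≤ 0.05.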

[4] = system: Canis familiaris; assay: Atrial MAPD90 measured in canine 24-h Infarction model at a single intravenous dose of 2.4 uM/kg; format: functional, Canis lupus familiaris, Cardiac atrium; summary of the method: as §1
[5] = system: Canis familiaris; assay: Heart rate measured in canine 24-h Infarction model at an cumulative intravenous dose of 0.24 uM/kg; format: functional, Canis lupus familiaris; summary of the method: as §1
[6] = system: Canis familiaris; assay: QT interval measured in canine just after inducing atrial flutter (AFL) termination by the compound at a dose of 1.2 uM/kg; format: functional, Canis lupus familiaris, Heart
Summary of the method: (§4)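 Conscious, sling-restrained dogs with chronically implanted electrodes, studied after 2 weeks of recovery. Sustained AFL (>5 min) induced. Compound in saline given iv every 5 min to cumulative 0.024-12.0 µmol/kg. At AFL termination, HR, QT (paced cycle length 300 ms), AERP and VERP measured. Measurements then taken 3 min after each further dose. Significance p≤0.05 vs baseline.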

[7] = system: Canis familiaris; assay: Ventricular effective refractory period ([…]) measured in canine just after inducing atrial flutter (AFL) termination by the compound at a dose of 4.8 uM/kg; format: functional, Canis lupus familiaris, Heart; summary of the method: as §3
[8] = organism: Canis familiaris; assay: Atrial effective refractory period (AERP) measured in canine just after inducing atrial flutter (AFL) termination by the compound; format: functional, Canis lupus familiaris, Heart
[9] = system: Canis familiaris; assay: Heart rate measured in canine 24-h Infarction model at an cumulative intravenous dose of 0.72 uM/kg; format: functional, Canis lupus familiaris; summary of the method: as §1
[10] = system: Canis familiaris; assay: Idioventricular heart rate (IVR) measured in canine 24-h Infarction model at a single intravenous dose of 2.4 uM/kg; format: functional, Canis lupus familiaris; summary of the method: as §1
[11] = system: Canis familiaris; assay: Spontaneous arrhythmias measured in canine 24-h Infarction model at a single intravenous dose of 2.4 uM/kg; format: functional, Canis lupus familiaris
Summary of the method: (§5)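 Dogs 24 h after two-stage LAD ligation. Compound in saline given iv in sequential doses (cumulative 0.24, 0.72, 2.4 µmol/kg); saline controls then given a single 2.4 µmol/kg iv dose. HR, IVR, BP, QT, spontaneous arrhythmias/min, ERPs and MAPD90 measured at baseline and 15 min after each dose. Means ± SEM, paired t-test, p≤0.05.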

[12] = system: Canis familiaris; assay: Ventricular effective refractory period ([…]) measured in canine just after inducing atrial flutter (AFL) termination by the compound at a dose of 0.24 umol/kg; format: functional, Canis lupus familiaris, Heart; summary of the method: as §3
[13] = system: Canis familiaris; assay: Ventricular MAPD90 measured in canine 24-h Infarction model at an cumulative intravenous dose of 0.24 uM/kg; format: functional, Canis lupus familiaris, Heart; summary of the method: as §5
[14] = system: Canis familiaris; assay: Blood pressure measured in canine 24-h Infarction model at an cumulative intravenous dose of 0.72 uM/kg; format: functional, Canis lupus familiaris; summary of the method: as §1
[15] = system: Canis familiaris; assay: Spontaneous arrhythmias measured in canine 24-h Infarction model at an cumulative intravenous dose of 0.72 uM/kg; format: functional, Canis lupus familiaris; summary of the method: as §5
[16] = system: Canis familiaris; assay: Ventricular effective refractory (VEPR) period measured in canine 24-h Infarction model at an cumulative intravenous dose of 0.24 uM/kg; format: functional, Canis lupus familiaris, Heart
Summary of the method: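 Male mongrel dogs (16-22 kg) with LAD permanently ligated in two stages, studied 24 h after ligation. Compound given in saline (6.0 µmol/mL) as sequential intravenous doses to reach cumulative 0.24, 0.72 and 2.4 µmol/kg. VERP and other measurements taken at baseline and 15 min after each dose. Saline-dosed dogs served as controls. Results are means ± SEM, paired t-test, p ≤ 0.05.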

[17] = system: Canis familiaris; assay: Number of canine in which ventricular fibrillation (VF) was observed in PES-induced arrhythmias at an cumulative intravenous dose of 0.24 uM/kg; format: functional, Canis lupus familiaris, Cardiac ventricle; summary of the method: as §2
[18] = system: Canis familiaris; assay: Atrial effective refractory period (AERP) measured in canine just after inducing atrial flutter (AFL) termination by the compound at a dose of 7.2 uM/kg; format: functional, Canis lupus familiaris, Heart
[19] = system: Canis familiaris; assay: QT interval measured in canine 24-h Infarction model at an cumulative intravenous dose of 0.24 uM/kg; format: functional, Canis lupus familiaris; summary of the method: as §5
[20] = system: Canis familiaris; assay: Ventricular effective refractory period ([…]) measured in canine just after inducing atrial flutter (AFL) termination by the compound at a dose of 12.0 uM/kg; format: functional, Canis lupus familiaris, Heart; summary of the method: as §3
[21] = system: Canis familiaris; assay: Number of canine in which arrhythmias could not be induced at an cumulative intravenous dose of 0.72 uM/kg; format: functional, Canis lupus familiaris; summary of the method: as §2
[22] = system: Canis familiaris; assay: QT interval measured in canine just after inducing atrial flutter (AFL) termination by the compound at a dose of 0.6 umol/kg; format: functional, Canis lupus familiaris, Heart; summary of the method: as §4
[23] = system: Canis familiaris; assay: QT interval measured in canine just after inducing atrial flutter (AFL) termination by the compound at a dose of 7.2 uM/kg; format: functional, Canis lupus familiaris, Heart; summary of the method: as §4
[24] = system: Canis familiaris; assay: Heart Rate measured in canine just after inducing atrial flutter (AFL) termination by the compound at a dose of 4.8 uM/kg; format: functional, Canis lupus familiaris
[25] = system: Canis familiaris; assay: Atrial effective refractory period (AERP) measured in canine just after inducing atrial flutter (AFL) termination by the compound at a dose of 12.0 uM/kg; format: functional, Canis lupus familiaris, Heart
[26] = system: Canis familiaris; assay: Heart Rate measured in canine just after inducing atrial flutter (AFL) termination by the compound at a dose of 12.0 uM/kg; format: functional, Canis lupus familiaris
[27] = system: Canis familiaris; assay: Number of canine in which nonsustained ventricular tachycardia (NSVT) was observed in PES-induced arrhythmias at an cumulative intravenous dose of 0.24 uM/kg; format: functional, Canis lupus familiaris, Cardiac ventricle; summary of the method: as §2
[28] = system: Canis familiaris; assay: Heart Rate measured in canine just after inducing atrial flutter (AFL) termination by the compound at a dose of 1.2 uM/kg; format: functional, Canis lupus familiaris
[29] = system: Canis familiaris; assay: Ventricular effective refractory (VEPR) period measured in canine 24-h Infarction model at a single intravenous dose of 2.4 uM/kg; format: functional, Canis lupus familiaris, Heart; summary of the method: as §5
[30] = system: Canis familiaris; assay: Number of canine in which sustained ventricular tachycardia (SVT) was observed in PES-induced arrhythmias at an single intravenous dose of 2.4 uM/kg; format: functional, Canis lupus familiaris, Cardiac ventricle; summary of the method: as §2
[31] = system: Canis familiaris; assay: Heart rate measured in canine 24-h Infarction model at a single intravenous dose of 2.4 uM/kg; format: functional, Canis lupus familiaris; summary of the method: as §1
[32] = system: Canis familiaris; assay: Ventricular MAPD90 measured in canine 24-h Infarction model at an cumulative intravenous dose of 2.4 uM/kg; format: functional, Canis lupus familiaris, Heart; summary of the method: as §5

## CCN(CCCCCC(C)(C)F)CCC[C@H](O)c1ccc(NS(C)(=O)=O)cc1.O=C(O)/C=C/C(=O)O
[1]
  Atrial MAPD90: 146 ms
[2]
  No. of canine: 10
[3]
  VERP: 141 ms
[4]
  Atrial MAPD90: 209 ms
[5]
  HR: 155 beats min-1
[6]
  QT interval: 212 ms
[7]
  VERP: 142 ms
[8]
  AERP: 149 ms
[9]
  HR: 146 beats min-1
[10]
  IVR: 111 beats min-1
[11]
  PVCs: 53 number min-1
[12]
  VERP: 142 ms
[13]
  Ventricular MAPD90: 162 ms
[14]
  BP: 115 mmHg
[15]
  PVCs: 68 number min-1 and 57 number min-1
[16]
  VERP: 162 ms
[17]
  No. of canine: 0
[18]
  AERP: 162 ms
[19]
  QT interval: 211 ms
[20]
  VERP: 137 ms
[21]
  No. of canine: 9
[22]
  QT interval: 208 ms
[23]
  QT interval: 205 ms
[24]
  HR: 118 beats min-1
[25]
  AERP: 164 ms
[26]
  HR: 122 beats min-1
[27]
  No. of canine: 2
[28]
  HR: 114 beats min-1
[29]
  VERP: 180 ms
[30]
  No. of canine: 1
[31]
  HR: 127 beats min-1
[32]
  Ventricular MAPD90: 185 ms
